Hits are enriched below; roughly 2.4% of the tested compounds scored in any of these assays.
TPT1 inhibitor: C. albicans TPT1 enzyme inhibition | recombinant caTPT1, FP RNA substrate dephosphorylation | inhibition, % at 5 µM | 300,000 tested, 0.81% active | AID 1962;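 active means inhibition above the mean of all tested compounds plus 3 SD, set per screening campaign, cut at about 24% in these data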;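 further: plate controls were DMSO alone for no effect and ferristatin control at 100 nM for full effect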
HNF4A DNA FP: change in binding of human HNF4 alpha to DNA; HNF4a-FITC DNA binding, fluorescence polarization, 1 h; activity change, % at 10 µM; 360,000 tested, 0.3% active; AID 1224865; in the data active means activity change above about 30%, passing the limit was not always enough
Neddylation inh: blocks human cullin neddylation; TR-FRET cullin neddylation, biochemical; inhibition, % at 25 µM; 360,000 tested, 0.58% active; AID 651699; in the data active means inhibition above about 36%
Rin1 Abl inh: human Rin1-Abl interaction inhibition. inhibition, % at 7.35 µM. P00519+Q13671. 360,000 tested, 0.4% active. TR-FRET Rin1/Abl binding, biochemical; in the data active means inhibition above about 5%, passing the limit was not always enough
Rpn11 block: inhibitors of human proteasome Rpn11; O00487; AID 588493; 360,000 tested, 0.59% active; inhibition, % at 20 µM; human 26S proteasome, Ub4-pepOG fluorescence polarization; 20S core pre-blocked with epoxomicin;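 active means inhibition at 20 µM, scaled to each plate's controls, above about 33%, limit read from the data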
Target sequence (O00487 whole entry, looked up): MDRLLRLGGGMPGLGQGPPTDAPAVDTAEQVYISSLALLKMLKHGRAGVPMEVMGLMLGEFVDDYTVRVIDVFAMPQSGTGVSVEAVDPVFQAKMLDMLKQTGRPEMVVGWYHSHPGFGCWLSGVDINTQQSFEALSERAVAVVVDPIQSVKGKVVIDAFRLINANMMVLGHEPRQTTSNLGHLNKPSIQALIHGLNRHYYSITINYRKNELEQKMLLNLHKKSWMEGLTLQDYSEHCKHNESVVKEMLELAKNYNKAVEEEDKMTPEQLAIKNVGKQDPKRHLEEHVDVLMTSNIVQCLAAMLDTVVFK
CSN deneddyl inh: CSN deneddylation inhibition | Q92905 | Purified CSN, SCF-Nedd8-OG deneddylation, fluorescence polarization | inhibition, % at 12.5 µM | 360,000 tested, 0.38% active;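 active means pattern-corrected inhibition above about 35%, with an unprinted fluorescence ratio check between 0.5 and 1.5, limit read from the data, passing the limit was not always enough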;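 further: 0% = enzyme with substrate and 100% = substrate without enzyme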
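Assay system: purified human Csn5 enzyme expressed in HEK293T cells; measure: % inhibition; also added: SCFSkp2-Nedd8OG substrate at 10 nM final; technique: fluorescence polarization; times: reaction 90 min, room temperature; medium: Tris buffer pH 7.5, NaCl, DTT, Tween-20, trehalose, ovalbumin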
Rin1-Abl confirm: confirmation of inhibitors of human Rin1-Abl interaction; inhibition, % at 7.35 µM; shares compounds with Rin1 Abl inh; TR-FRET Rin1-Abl binding, purified proteins; 1,300 tested, 49% active
GFP quencher: GFP fluorescence interference artifact | shares compounds with Rin1 Abl inh | inhibition, % at 6.75 µM | 1,300 tested, 8.5% active | inhibitors/quenchers counterscreen;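 further: ABL1-eGFP fusion protein alone without its partner RIN1-SBP; 0% = protein with vehicle and 100% = wells lacking protein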
GFP quench dose: quenches GFP in dose response, Rin1-Abl counter-screen | shares compounds with Rin1 Abl inh | GFP fluorescence interference/quenching counterscreen | IC50, µM | 230 tested, under 10 active; call rule not given here;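 further: ABL1-eGFP fusion protein alone without its RIN1 binding partner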
Numbers without * were called inactive; nt = no result shown. Unless noted, no stated cut-off is given here; in the data, active means inhibition above about 6.5%; inactive means the rest.

SMILES | TPT1 inhibitor | HNF4A DNA FP | Neddylation inh | Rin1 Abl inh | Rpn11 block | CSN deneddyl inh | Rin1-Abl confirm | GFP quencher | others
COc1cc2c(c(OC)c1OC)C(=O)C(=Cc1ccccc1)O2 | nt | 4 | 17 | -2 | -3 | 10 | nt | nt
COC(=O)c1ccc(COC(=O)C2CCN(S(=O)(=O)c3ccc(C)c(C)c3)CC2)o1 | -5 | -2 | 11 | 16* | 4 | -3 | 31* | -2 | GFP quench dose=>68
O=C1NNC(c2ccccc2)=N/C1=C\c1ccccc1Cl | nt | 4 | -18 | 6.8* | 6 | 10 | 8.3* | -1
O=C(COc1ccc(S(=O)(=O)N2CCCC2)cc1)NCC1CCCO1 (stereo not drawn) | -1 | -2 | -10 | 0 | -3 | -9 | nt | nt
O=C(COc1ccccc1)Nc1nnc(-c2ccccc2)o1 | 0 | 5 | 2 | 4 | 17 | 2 | nt | nt
O=C(COC(=O)c1ccc2c(c1)OCCO2)NCCc1ccccc1 | nt | 3 | 4 | 4 | -2 | 2 | nt | nt
C=CCn1c(NC(=O)c2ccccc2Cl)c(C#N)c2nc3ccccc3nc21 | 14 | 64* | nt | 5 | 34 | 57* | nt | nt
CN(Cc1ccc(C(C)(C)C)cc1)C(=O)C1CSC2(C)CCC(=O)N12 (stereo not drawn) | nt | -1 | -12 | 12* | 2 | -2 | -3 | -1
CCCCOC(=O)C1=C(C)NC2(O)c3ccccc3C(=O)C12O (stereo not drawn) | 0 | 1 | -9 | 7.8* | 1 | 4 | 1 | -2
O=C(N/C(=C\c1ccco1)C(=O)N1CCOCC1)c1ccccc1Cl | -2 | 1 | 1 | 4 | -2 | -1 | nt | nt
Oc1cccc(/C=N/NC(=S)NCCN2CCOCC2)c1O | -3 | -3 | 4 | 5.7* | -2 | 0 | 0 | -3
O=c1c(CO)cc(CO)cc(CO)c1O | -1 | 0 | -7 | 31* | -16 | 2 | 30* | 13*
CCOC(=O)CCCCC(=O)c1[nH]c(=O)[nH]c1CSc1nc(C)cc(=O)[nH]1 | -2 | 0 | -3 | 82* | 4 | -2 | 86* | 0 | GFP quench dose=>68
O=[N+]([O-])c1ccc(N/N=C/c2ccc(O)c(O)c2O)c(S(=O)(=O)N2CCOCC2)c1 | nt | -2 | -33 | 14* | -10 | -8 | 9.5* | 13*
O=C(N/N=C/c1c[nH]c2ccccc12)c1ccccc1Cl | nt | 2 | -4 | 2 | 0 | 2 | nt | nt
Cc1ccc(S(=O)(=O)N2CCN(C(=O)CSc3ccccn3)CC2)c(C)c1 | -3 | 1 | 8 | 8.2* | -5 | -1 | 2 | 0
CC(=O)c1c(C)[nH]c(C(=O)Nc2ccccc2N2CCOCC2)c1C | -2 | -2 | -1 | 4.7* | 8 | -2 | -3 | 0
CC(=O)c1ccc(OCc2cc(C(=O)N3CCC[C@H]3CO)no2)cc1 | -4 | -2 | -6 | 11* | -1 | 1 | 10* | -1
O=C(Cc1cnn(-c2ccccc2)c1)c1ccc(O)c(O)c1O | -1 | -3 | -9 | 13* | 2 | 20 | 2 | 11*
CC(C)Cn1c(N)c(C(=O)COC(=O)c2cc(C3CC3)nc3ccccc23)c(=O)n(C)c1=O | -5 | nt | nt | nt | nt | nt | nt | nt
CC(C(=O)N(C)C1CCS(=O)(=O)C1)N1C(=O)/C(=C/c2ccco2)SC1=S (stereo not drawn) | -33 | 8 | -2 | 1 | 19 | 8 | nt | nt
N#CC1=C(N)Oc2cc(O)ccc2C1c1ccncc1 (stereo not drawn) | 20 | 1 | -28 | -2 | -5 | 7 | nt | nt
COC(=O)c1cc(NC(=O)c2ccc(OC)cc2)c(=O)oc1C | 2 | 1 | -34 | 1 | 2 | 1 | nt | nt
CN(/N=C/c1ccncc1)c1cnn(-c2ccc(F)c(Cl)c2)c(=O)c1Cl | -4 | -2 | 26 | -1 | 22 | 44* | nt | nt
COc1ccc(CN2CCC(Oc3ccc(C(=O)N4CCCCC4)cc3)CC2)cc1C | -1 | 0 | -7 | 15* | 0 | 2 | 10* | -3

Screening results (PubChem BioAssay)
